From PubChem BioAssay come the findings set out here.

Molecules are shown by their SMILES. The source made the active and inactive calls.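 The calls were made as follows, unless noted: active = viability at or below 30% in both replicate assays; inconclusive = viability at or below 30% in just one of the two assays; inactive = the rest.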

As usually defined, the viability is a read-out of living cells in per cent, often relative to untreated cells. As usually defined, the inhibition is the relative decrease from the control value, in per cent.

Assay [1] is described as follows: SK-BR-3 cell growth inhibitors, pilot screen, 24 h, human (AID 572;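 active = viability at or below 10% of carrier control in both of two separate runs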;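 also: compound exposure lasted between 18 and 24 h rather than exactly 24 h; 100% = carrier-treated control wells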). As to conditions: SK-BR-3 viability, CellTiter-Glo luminescence, at 10 µM, stronger effect = lower value. (In general: ATP-based viability assays read luminescence as a measure of living cells.)
Assay [2] is described as follows: HUVEC growth inhibition – cell-based, human, primary screen (AID 575).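 Also: 100% = median of untreated cell wells with 0.1% DMSO on each plate.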 As to conditions: HUVEC proliferation, CellTiter-Glo luminescence, 72 h; at 10 µM; stronger effect = lower value. An outline of the steps:
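Test system: HUVEC primary cells. Quantity: 1250 endothelial cells in each well. Dosing: single-point 10 µM, DMSO 0.1% final. Incubation: 72 h treatment at 37 °C. Measured by: CTG luminescence. Control set: DMSO cell controls and MePR drug controls. Plate: collagen-coated 384-well format.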

Assay [3] is described as follows: growth inhibitors of H69AR lung tumor, primary screen, human, duplicate replicates (AID 580;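 active = viability at or under a set limit in both replicates, limit being median viability minus 3 SD, cut at about 48% in these data, passing the limit was not always enough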;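 also: 100% = mean luminescence of untreated wells and 0% = no signal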). As to conditions: H69AR lung tumor cells viability, ATP luminescence, 72 h; at 10 µM; stronger effect = lower value.
The nature of assay [4]: reversal of MRP1-mediated doxorubicin resistance, pilot screen, H69AR cells, doxorubicin co-treatment (AID 601;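 active = viability loss from added drug above about 55%, and viability with drug at most 40%, in both replicates, limit read from the data, passing the limit was not always enough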). As to conditions: CellTiter-Glo, 72 h, at 10 µM; for differential viability (reversal): stronger effect = higher value.
Assay [5] is described as follows: 384-well plate pilot, post-Golgi transport modulator project, inhibition of yeast transport mutant growth (AID 636; in the data active = inhibition above about 31%). As to conditions: absorbance 615 nm, about 18 h, stronger effect = higher value.
The nature of assay [6]: growth suppression of yeast trafficking mutant, preliminary HTS, modulators of trafficking downstream of Golgi apparatus project, 1536-format plate, OD 615 nm (AID 637; in the data active = inhibition above about 30%). As to conditions: yeast transport mutant growth, absorbance 615 nm, 18 h; stronger effect = higher value.
The mark [7] stands for this setting: H69AR cells + 2 uM doxorubicin, measured here: viability with 2 uM doxorubicin, stronger effect = lower value.
The mark [8] stands for this setting: H69AR cells, compound alone cytotoxicity.

As to `O=C(CN(CC1CCCO1)S(=O)(=O)c1ccc(S(=O)(=O)NC2CC2)cc1)Nc1ccccc1` (centres undefined), the viability in assay [1] is 109% (inactive); in assay [2], 96.9% (inactive); in assay [3], 95.3% (inactive); in assay [4] (setting [7]), 96.8%; in assay [4] (setting [8]), 95.3%. In addition, the differential viability (reversal) in assay [4] (H69AR cells + 2 uM doxorubicin) was -1.47% (inactive). Moreover, the inhibition in assay [5] was -2% (inactive); in assay [6] it was -9.27% (inactive).
For `CS(=O)(=O)N1CCCC(C(=O)N2CCOCC2)C1` (centres undefined), the viability in assay [1] is 97% (inactive); in assay [2] it was 108% (inactive); in assay [3], 98.3% (inactive); in assay [4] (setting [7]) it was 94.2%; in assay [4] (setting [8]) it was 98.3%. The differential viability (reversal) in assay [4] (H69AR cells + 2 uM doxorubicin) was 4.13% (inactive). Also, the inhibition was -2.6% (inactive) in assay [5] and -1.15% (inactive) in assay [6].
Regarding `C[N+](C)(C)CCCCCCCCCC[N+](C)(C)C`, the viability is 106% (inactive) in assay [1]; 100% (inactive) in assay [2]; 104% (inactive) in assay [3]; 90% in assay [4] (setting [7]); 104% in assay [4] (setting [8]). In addition, in assay [4] (H69AR cells + 2 uM doxorubicin), the differential viability (reversal) was 13.9% (inactive). For the same compound, the inhibition in assay [5] is 1.69% (inactive); in assay [6], -1.5% (inactive).
As for `CCCCCCC(c1c(C)n(C)n(-c2ccccc2)c1=O)c1c(C)n(C)n(-c2ccccc2)c1=O`, the viability is 90% (inactive) in assay [1]; 99.9% (inactive) in assay [2]; 80.8% (inactive) in assay [3]; 78.7% in assay [4] (setting [7]); 80.8% in assay [4] (setting [8]). Further, the differential viability (reversal) in assay [4] (H69AR cells + 2 uM doxorubicin) is 2.09% (inactive). The inhibition was -3.47% (inactive) in assay [5] and -0.18% (inactive) in assay [6].
As for `COCCN(CCOC)C(=O)CCn1c(=O)oc2ccccc21`, the viability in assay [1] is 95% (inactive); in assay [2], 105% (inactive); in assay [3], 89% (inactive); in assay [4] (setting [7]), 96.5%; in assay [4] (setting [8]), 89%. Further, in assay [4] (H69AR cells + 2 uM doxorubicin), the differential viability (reversal) is -7.45% (inactive). Also, the inhibition was -3.97% (inactive) in assay [5] and -0.18% (inactive) in assay [6].
Turning to `CCC1CCCCN1c1nc(-c2ccncc2)nc2ccccc12` (centres undefined), the viability in assay [1] is 76.5% (inactive); in assay [2], 15.1% (active); in assay [3], 14.5% (active); in assay [4] (setting [7]), 55%; in assay [4] (setting [8]) it was 14.5%. Besides, in assay [4] (H69AR cells + 2 uM doxorubicin), the differential viability (reversal) was -40.4% (inactive). The inhibition in assay [5] is -0.79% (inactive); in assay [6] it was 0.49% (inactive).
`Cc1ccc(NC(=O)CSC2=C(C#N)C(c3ccc4c(c3)OCO4)CC(=O)N2)cc1C` (centres undefined): the viability is 64% (inactive) in assay [1]; 92.9% (inactive) in assay [2]; 88.6% (inactive) in assay [3]; 93.4% in assay [4] (setting [7]); 88.6% in assay [4] (setting [8]). Besides, in assay [4] (H69AR cells + 2 uM doxorubicin), the differential viability (reversal) was -4.82% (inactive). In addition, the figures for the inhibition in assay [5] and in assay [6] were 7.7% (inactive) and -2.55% (inactive), respectively.
For `COc1nc(NCCc2ccc(OC)c(OC)c2)nc(NC(C)(C)CO)n1`, the viability in assay [1] is 96% (inactive); in assay [2], 113% (inactive); in assay [3], 95.5% (inactive); in assay [4] (setting [7]), 87.8%; in assay [4] (setting [8]) it was 95.5%. Also, in assay [4] (H69AR cells + 2 uM doxorubicin), the differential viability (reversal) was 7.75% (inactive). Also, the inhibition in assay [5] was -3.38% (inactive); in assay [6], -1.31% (inactive).
Take `NCc1ccc(S(N)(=O)=O)cc1`: the viability in assay [1] was 124% (inactive); in assay [2] it was 84.8% (inactive); in assay [3], 102% (inactive); in assay [4] (setting [7]) it was 92.1%; in assay [4] (setting [8]), 102%. The differential viability (reversal) in assay [4] (H69AR cells + 2 uM doxorubicin) is 9.47% (inactive). Further, the inhibition in assay [5] was -1.43% (inactive); in assay [6], 6.33% (inactive).
For `CCOC(=O)N1CCC(NC(=O)C2CCC(Cn3c(=O)[nH]c4ccccc4c3=O)CC2)CC1` (centres undefined), the viability in assay [1] is 134% (inactive); in assay [2], 64.8% (inactive); in assay [3] it was 16.8% (active); in assay [4] (setting [7]) it was 24.6%; in assay [4] (setting [8]), 16.8%. Besides, in assay [4] (H69AR cells + 2 uM doxorubicin), the differential viability (reversal) is -7.75% (inactive). Moreover, the inhibition in assay [5] is -5.71% (inactive); in assay [6], 0.66% (inactive).
In the case of `CCCn1c(=NC(C)=O)c(C#N)cc2c(=O)n3cccc(C)c3nc21`, the viability in assay [1] is 89% (inactive); in assay [2], 108% (inactive); in assay [3], 87.3% (inactive); in assay [4] (setting [7]), 90.3%; in assay [4] (setting [8]) it was 87.3%. Further, the differential viability (reversal) in assay [4] (H69AR cells + 2 uM doxorubicin) was -3.01% (inactive). Also, the inhibition in assay [5] was 0.81% (inactive); in assay [6] it was -3.45% (inactive).
`COc1ccc(-c2ccc(=O)n(Cc3cc(=O)n4ccccc4n3)n2)cc1`: the viability in assay [1] was 102% (inactive); in assay [2], 107% (inactive); in assay [3] it was 97% (inactive); in assay [4] (setting [7]), 91.1%; in assay [4] (setting [8]), 97%. Moreover, in assay [4] (H69AR cells + 2 uM doxorubicin), the differential viability (reversal) was 5.91% (inactive). Moreover, the inhibition is -3.38% (inactive) in assay [5] and 4.36% (inactive) in assay [6].
With `O=C(NC1CCCCCC1)c1cc(S(=O)(=O)N2CCC3(CC2)OCCO3)ccc1F`, the viability in assay [1] was 106% (inactive); in assay [2] it was 98.2% (inactive); in assay [3], 88.3% (inactive); in assay [4] (setting [7]), 92.4%; in assay [4] (setting [8]), 88.3%. Moreover, the differential viability (reversal) in assay [4] (H69AR cells + 2 uM doxorubicin) was -4.04% (inactive). Further, the inhibition in assay [5] was 0.27% (inactive); in assay [6], 3.27% (inactive).
For `CC(C)(C)NC(=O)CN(Cc1cccs1)C(=O)c1csnn1`, the viability in assay [1] is 96% (inactive); in assay [2], 99.7% (inactive); in assay [3], 105% (inactive); in assay [4] (setting [7]), 108%; in assay [4] (setting [8]) it was 105%. For the same compound, in assay [4] (H69AR cells + 2 uM doxorubicin), the differential viability (reversal) is -2.3% (inactive). Moreover, the inhibition is -7.12% (inactive) in assay [5] and -0.36% (inactive) in assay [6].
As to `Cc1nc(NC(=O)c2csc3ccccc23)sc1C`, the viability is 100% (inactive) in assay [1]; 83% (inactive) in assay [2]; 78.2% (inactive) in assay [3]; 81.5% in assay [4] (setting [7]); 78.2% in assay [4] (setting [8]). Moreover, the differential viability (reversal) in assay [4] (H69AR cells + 2 uM doxorubicin) was -3.3% (inactive). Besides, the inhibition was 3.84% (inactive) in assay [5] and -2.74% (inactive) in assay [6].
On to `Cc1c(Cl)cccc1Nc1ccccc1C(=O)O`, for which the viability is 108% (inactive) in assay [1]; 56.7% (inactive) in assay [2]; 111% (inactive) in assay [3]; 102% in assay [4] (setting [7]); 111% in assay [4] (setting [8]). The differential viability (reversal) in assay [4] (H69AR cells + 2 uM doxorubicin) was 9% (inactive). For the same compound, the inhibition in assay [5] was -1.17% (inactive); in assay [6], 5.33% (inactive).
Consider `CN(C)c1ccc(NC(=O)Nc2cccc(Cl)c2)cc1`, for which the viability in assay [1] was 83% (inactive); in assay [2] it was 99.9% (inactive); in assay [3], 88.7% (inactive); in assay [4] (setting [7]), 84.7%; in assay [4] (setting [8]) it was 88.7%. In addition, the differential viability (reversal) in assay [4] (H69AR cells + 2 uM doxorubicin) is 3.98% (inactive). The inhibition in assay [5] was -6.71% (inactive); in assay [6] it was 4.55% (inactive).
In the case of `Cc1noc(NS(=O)(=O)c2ccc(N)cc2)c1C`, the viability was 97% (inactive) in assay [1]; 91% (inactive) in assay [2]; 105% (inactive) in assay [3]; 89.1% in assay [4] (setting [7]); 105% in assay [4] (setting [8]). Further, the differential viability (reversal) in assay [4] (H69AR cells + 2 uM doxorubicin) is 15.7% (inactive). Also, the inhibition in assay [5] is 2.34% (inactive); in assay [6] it was -1.5% (inactive).
